ChEMBL document CHEMBL1138063, “Imidazole-dioxolane compounds as isozyme-selective heme oxygenase inhibitors” (J Med Chem, 2006)

Legend:
[1] = Inhibition of rat liver CYP3A1/3A2; type: ADME, tissue-based
Summary of the method: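 CYP3A1/3A2 in rat liver microsomes, measured as erythromycin N-demethylase activity by spectrophotometric formaldehyde determination. Remaining activity was taken as % of control across inhibitor concentrations. IC50 came from a sigmoidal nonlinear regression, with two or three replicate curves.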

Nitric oxide synthase 1 = Nitric oxide synthase 1 (Rattus norvegicus, UniProt P29476); assay: Inhibition of rat brain nNOS
Nitric oxide synthase 1, sequence (P29476 whole entry): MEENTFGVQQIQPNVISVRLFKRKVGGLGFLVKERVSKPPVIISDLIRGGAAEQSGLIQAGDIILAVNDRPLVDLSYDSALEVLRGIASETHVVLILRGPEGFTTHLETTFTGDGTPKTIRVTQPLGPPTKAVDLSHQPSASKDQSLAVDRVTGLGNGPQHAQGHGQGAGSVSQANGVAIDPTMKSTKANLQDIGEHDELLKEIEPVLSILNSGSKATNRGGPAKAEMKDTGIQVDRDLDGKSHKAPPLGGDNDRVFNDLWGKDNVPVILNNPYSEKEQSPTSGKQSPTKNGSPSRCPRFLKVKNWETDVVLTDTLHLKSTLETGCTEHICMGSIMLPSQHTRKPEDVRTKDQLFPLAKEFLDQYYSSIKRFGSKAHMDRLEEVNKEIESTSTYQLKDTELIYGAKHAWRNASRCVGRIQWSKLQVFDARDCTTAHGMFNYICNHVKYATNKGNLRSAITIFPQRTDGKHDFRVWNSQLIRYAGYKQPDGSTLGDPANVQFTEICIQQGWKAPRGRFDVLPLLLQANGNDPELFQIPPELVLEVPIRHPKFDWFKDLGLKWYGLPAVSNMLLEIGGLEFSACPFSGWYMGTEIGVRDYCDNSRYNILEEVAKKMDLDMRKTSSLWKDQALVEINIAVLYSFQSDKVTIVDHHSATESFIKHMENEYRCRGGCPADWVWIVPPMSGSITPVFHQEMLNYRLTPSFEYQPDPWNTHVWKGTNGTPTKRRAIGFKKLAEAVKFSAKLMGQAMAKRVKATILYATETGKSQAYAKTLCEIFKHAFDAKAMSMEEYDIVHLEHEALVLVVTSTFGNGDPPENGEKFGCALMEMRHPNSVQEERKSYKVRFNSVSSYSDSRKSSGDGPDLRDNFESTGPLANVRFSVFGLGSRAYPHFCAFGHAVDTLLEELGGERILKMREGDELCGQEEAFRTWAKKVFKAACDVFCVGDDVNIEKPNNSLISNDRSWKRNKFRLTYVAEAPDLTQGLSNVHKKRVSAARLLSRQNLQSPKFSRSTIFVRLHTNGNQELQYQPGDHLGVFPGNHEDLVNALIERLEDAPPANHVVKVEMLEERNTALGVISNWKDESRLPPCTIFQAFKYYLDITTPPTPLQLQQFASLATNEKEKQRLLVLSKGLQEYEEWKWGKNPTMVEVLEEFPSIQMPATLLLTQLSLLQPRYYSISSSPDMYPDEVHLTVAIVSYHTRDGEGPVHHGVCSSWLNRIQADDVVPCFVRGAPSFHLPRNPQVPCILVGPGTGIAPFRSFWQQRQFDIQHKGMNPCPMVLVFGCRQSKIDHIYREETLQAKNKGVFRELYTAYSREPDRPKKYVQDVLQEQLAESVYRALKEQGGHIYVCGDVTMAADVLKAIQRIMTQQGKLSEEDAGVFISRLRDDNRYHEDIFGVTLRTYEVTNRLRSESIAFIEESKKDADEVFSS
Summary of the method: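 nNOS in rat brain cytosolic fraction, read as conversion of 14C-L-arginine to 14C-L-citrulline. Activity at several inhibitor concentrations was expressed as % of the uninhibited control. IC50 came from a nonlinear sigmoidal dose–response fit, with two or three replicate curves per compound.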

Cytochrome P450 2E1 = Cytochrome P450 2E1 (Rattus norvegicus, UniProt P05182); assay: Inhibition of rat liver CYP2E1; type: ADME, tissue-based
Cytochrome P450 2E1, sequence (P05182 whole entry): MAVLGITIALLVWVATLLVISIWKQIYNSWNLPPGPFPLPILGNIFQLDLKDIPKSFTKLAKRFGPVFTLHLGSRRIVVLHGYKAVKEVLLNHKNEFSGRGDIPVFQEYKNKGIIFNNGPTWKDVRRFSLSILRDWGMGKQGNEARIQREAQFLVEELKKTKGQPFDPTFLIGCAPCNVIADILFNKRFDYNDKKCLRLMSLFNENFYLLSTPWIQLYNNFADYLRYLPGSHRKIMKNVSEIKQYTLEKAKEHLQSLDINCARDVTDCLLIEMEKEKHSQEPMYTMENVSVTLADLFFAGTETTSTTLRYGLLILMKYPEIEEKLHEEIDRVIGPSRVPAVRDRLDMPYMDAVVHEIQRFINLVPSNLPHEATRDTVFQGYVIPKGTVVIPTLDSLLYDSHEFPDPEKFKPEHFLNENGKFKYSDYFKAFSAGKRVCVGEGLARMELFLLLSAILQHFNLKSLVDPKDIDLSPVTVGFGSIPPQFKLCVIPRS
Summary of the method: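 Rat liver microsomal CYP2E1 activity was read as p-nitrophenol hydroxylation, by spectrophotometric measurement of 4-nitrocatechol. Activity at several inhibitor concentrations (HCl salts) was expressed as percent of control. IC50 came from a nonlinear sigmoidal dose-response fit of each of two or three replicate curves.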

Heme oxygenase 2 [2] = target: T1, Heme oxygenase 2 (Rattus norvegicus, UniProt P23711); assay: Inhibition of Sprague-Dawley rat brain HO2
T1 sequence (P23711 whole entry): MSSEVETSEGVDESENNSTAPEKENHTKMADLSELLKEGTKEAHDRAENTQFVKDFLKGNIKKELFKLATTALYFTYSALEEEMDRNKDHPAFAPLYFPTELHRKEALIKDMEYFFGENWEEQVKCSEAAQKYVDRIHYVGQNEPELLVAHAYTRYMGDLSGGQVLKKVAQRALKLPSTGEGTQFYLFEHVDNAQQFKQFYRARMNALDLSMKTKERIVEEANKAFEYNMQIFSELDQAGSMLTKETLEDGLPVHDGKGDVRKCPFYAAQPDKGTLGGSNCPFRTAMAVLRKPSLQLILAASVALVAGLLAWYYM
Summary of the method: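 HO-2 source: Sprague-Dawley rat brain microsomes prepared by differential centrifugation. Compound (HCl salt) at 0.1–100 µM final was preincubated 10 min at 37 °C with 50 µM methemalbumin and 1 mg/mL protein in 100 mM phosphate pH 7.4. NADPH (1 mM final) was added and the mix incubated 15 min at 37 °C, then frozen on dry ice. CO was measured by GC, minus no-NADPH blanks. IC50 from sigmoidal fits, 2–3 replicate curves.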

Heme oxygenase 2 [3] = target: T1, Heme oxygenase 2; assay: Inhibition of rat liver HO2
Summary of the method: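 HO-2 source: rat liver microsomes. Heme was presented as methemalbumin (50 µM) with 1 mg/mL protein in 100 mM phosphate pH 7.4. Compound (HCl salt) was preincubated 10 min at 37 °C, then NADPH (1 mM final) was added for 15 min at 37 °C. CO was measured by GC, minus no-NADPH blanks. IC50 from sigmoidal fits of replicate curves.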

Heme oxygenase 1 = target: T2, Heme oxygenase 1 (Homo sapiens, UniProt P09601); assay: Inhibition of human spleen HO1
T2 sequence (P09601 whole entry): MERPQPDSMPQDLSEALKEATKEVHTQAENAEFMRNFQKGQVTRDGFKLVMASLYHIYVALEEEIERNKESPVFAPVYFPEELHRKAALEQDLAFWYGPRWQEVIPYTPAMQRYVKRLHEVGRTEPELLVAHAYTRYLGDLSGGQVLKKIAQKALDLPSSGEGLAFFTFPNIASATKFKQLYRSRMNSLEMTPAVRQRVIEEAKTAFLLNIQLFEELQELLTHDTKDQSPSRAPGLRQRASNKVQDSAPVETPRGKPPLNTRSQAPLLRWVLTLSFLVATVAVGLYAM
Summary of the method: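 HO-1 in human spleen microsomes. Heme was given as 50 µM methemalbumin in 100 mM phosphate buffer (pH 7.4) with 1 mg/mL protein. Inhibitor (0.1–100 µM final) was preincubated 10 min at 37 °C, then 1 mM NADPH was added for 15 min at 37 °C. Blanks lacking NADPH were subtracted. Reactions were stopped on dry ice and CO was measured by GC. IC50 came from sigmoidal fits of % control, from 2–3 replicate curves.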

[4] = target: Soluble guanylate cyclase (Rattus norvegicus); assay: Inhibition of rat lung sGC

SMILES	IC50 [1] [µM]	IC50 (Nitric oxide synthase 1) [µM]	IC50 (Cytochrome P450 2E1) [µM]	IC50 (Heme oxygenase 2 [2]) [µM]	IC50 (Heme oxygenase 2 [3]) [µM]	IC50 (Heme oxygenase 1) [µM]	IC50 [4] [µM]
C[C@H]1CO[C@@](CCc2ccc(Cl)cc2)(Cn2ccnc2)O1	8	773	6	–	–	–	–
C[C@H]1CO[C@](CCc2ccc(Cl)cc2)(Cn2ccnc2)O1	10	> 500	20	> 100	–	–	–
C[C@@H]1CO[C@@](CCc2ccc(Cl)cc2)(Cn2ccnc2)O1	3.2	362	3.6	–	532	1.5	–
Clc1ccc(CCC2(Cn3ccnc3)SCCS2)cc1	5.9	34	–	–	–	–	–
Clc1ccc(CCC2(Cn3ccnc3)OCCO2)cc1	–	182	5	> 100	–	–	> 1000
C[C@@H]1CO[C@](CCc2ccc(Cl)cc2)(Cn2ccnc2)O1	7	> 500	30	> 100	–	–	–
